Assay type in all cases: functional
In assay [1] the test system is Streptococcus pneumoniae. Briefly: Antimicrobial activity against Streptococcus pneumoniae 1 by time-kill analysis. The method, boiled down:
(§1)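 Time-kill in cation-adjusted Mueller-Hinton broth with 5% lysed horse blood; inocula 5 × 105 to 5 × 10^6 CFU/ml; drugs at MIC, 2× and 4× MIC; 35°C shaking water bath; viable counts at 0, 3, 6, 12 and 24 h. Bactericidal if ≥3 log10 CFU/ml (99.9%) reduction from original inoculum; 90% and 99% killing also scored.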

Assay [2] has as its system Streptococcus pneumoniae. As to the kind of experiment: Antimicrobial activity against Streptococcus pneumoniae 2 by time-kill analysis. The method, boiled down: (§2)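 Time-kill in cation-adjusted Mueller-Hinton broth with 5% lysed horse blood; inocula 5 × 105 to 5 × 10^6 CFU/ml; drugs at MIC, 2× and 4× MIC; 35°C shaking water bath; viable counts at 0, 3, 6, 12, 24 h. Bactericidal = ≥3 log10 CFU/ml (99.9%) drop from original inoculum; 90%/99%/99.9% killing scored per strain.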

Assay [3] relates to Streptococcus pneumoniae. Briefly: Antimicrobial activity against Streptococcus pneumoniae 3 by time-kill analysis. The procedure, abridged:
as §2

Assay [4] deals with Streptococcus pneumoniae. As to the kind of experiment: Antimicrobial activity against Streptococcus pneumoniae 4 by time-kill analysis. The method, boiled down:
as §2

Assay [5] relates to Streptococcus pneumoniae. Briefly: Antimicrobial activity against Streptococcus pneumoniae 5 by time-kill analysis. The method, boiled down:
as §1

In assay [6] the test system is Streptococcus pneumoniae. Briefly: Antimicrobial activity against Streptococcus pneumoniae 6 by time-kill analysis. The method, boiled down:
as §2

Assay [7] relates to Streptococcus pneumoniae. As to the kind of experiment: Antimicrobial activity against Streptococcus pneumoniae 7 by time-kill analysis. The method, boiled down: as §2
Assay [8] concerns Streptococcus pneumoniae. Briefly: Antimicrobial activity against Streptococcus pneumoniae 8 by time-kill analysis. The procedure, abridged:
as §2

The test system of assay [9] is Streptococcus pneumoniae. As to the kind of experiment: Antimicrobial activity against Streptococcus pneumoniae 9 by time-kill analysis. The procedure, abridged:
as §1

Assay [10] relates to Streptococcus pneumoniae. Briefly: Antimicrobial activity against Streptococcus pneumoniae 10 by time-kill analysis. The method, boiled down: as §2
Assay [11] relates to Streptococcus pneumoniae. As to the kind of experiment: Antimicrobial activity against Streptococcus pneumoniae 11 by time-kill analysis. The procedure, abridged: as §2
Assay [12] relates to Streptococcus pneumoniae. Briefly: Antimicrobial activity against Streptococcus pneumoniae 12 by time-kill analysis. The procedure, abridged: as §2
Assay [13] has as its system Streptococcus pneumoniae. As to the kind of experiment: Antimicrobial activity against penicillin-susceptible Streptococcus pneumoniae by agar dilution method. For orientation: In agar dilution the substance is mixed into plates at graded concentrations.
The subject of assay [14] is Streptococcus pneumoniae. As to the kind of experiment: Antimicrobial activity against penicillin-intermediate Streptococcus pneumoniae by agar dilution method.
In assay [15] the test system is Streptococcus pneumoniae. Briefly: Antimicrobial activity against penicillin-resistant Streptococcus pneumoniae by agar dilution method. The procedure, abridged: (§3)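 Agar dilution MIC on Mueller-Hinton agar with 5% sheep blood, inocula 10^4 CFU/spot; amoxicillin-clavulanate combined 1:2; S. pneumoniae ATCC 49619 quality control each run.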
Assay [16] deals with Streptococcus pneumoniae. As to the kind of experiment: Antimicrobial activity against Streptococcus pneumoniae 19A by agar dilution method. The procedure, abridged: as §3
In assay [17] the test system is Streptococcus pneumoniae. Briefly: Antimicrobial activity against Streptococcus pneumoniae isolate 1055 by agar dilution method.
Assay [18] deals with Streptococcus pneumoniae. As to the kind of experiment: Antimicrobial activity against Streptococcus pneumoniae isolate 1564 by agar dilution method.

The source of these data is ChEMBL document CHEMBL1649446, “Comparative antipneumococcal activities of sulopenem and other drugs” (2009).

≈ marks a conversion by molar mass, not a printed value.

On to `C[C@@H](O)[C@H]1C(=O)N2C(C(=O)O)=C(S[C@@H]3CN[C@H](C(=O)Nc4cccc(C(=O)O)c4)C3)[C@H](C)[C@H]12` [ERTAPENEM], for which the MIC against Streptococcus pneumoniae [1] worked out at 0.03 mg/L (≈ 0.0631 µM); against Streptococcus pneumoniae [2], 0.03 mg/L (≈ 0.0631 µM); with Streptococcus pneumoniae [3] it was 0.25 mg/L (≈ 0.526 µM); with Streptococcus pneumoniae [4], 1 mg/L (≈ 2.1 µM); against Streptococcus pneumoniae [5], 4 mg/L (≈ 8.41 µM); against Streptococcus pneumoniae [6] it was 0.12 mg/L (≈ 0.252 µM). Besides, the minimum inhibitory concentration (MIC) was 2 mg/L (≈ 4.21 µM) in the assay with Streptococcus pneumoniae [7]; 1 mg/L (≈ 2.1 µM) in the assay with Streptococcus pneumoniae [8]; 0.12 mg/L (≈ 0.252 µM) in the assay on Streptococcus pneumoniae [9]; 0.12 mg/L (≈ 0.252 µM) with Streptococcus pneumoniae [10]; 2 mg/L (≈ 4.21 µM) against Streptococcus pneumoniae [11]; 0.5 mg/L (≈ 1.05 µM) against Streptococcus pneumoniae [12].

Regarding `C[C@H]1COc2c(N3CCN(C)CC3)c(F)cc3c(=O)c(C(=O)O)cn1c23.C[C@H]1COc2c(N3CCN(C)CC3)c(F)cc3c(=O)c(C(=O)O)cn1c23.O` [LEVOFLOXACIN], the MIC50 with Streptococcus pneumoniae [13] was 1 mg/L; against Streptococcus pneumoniae [14], 1 mg/L; with Streptococcus pneumoniae [15], 1 mg/L; in the assay on Streptococcus pneumoniae [16], 2 mg/L. Also, the MIC90 turned out to be 16 mg/L against Streptococcus pneumoniae [13], 2 mg/L with Streptococcus pneumoniae [14], 4 mg/L with Streptococcus pneumoniae [15] and 2 mg/L in the assay with Streptococcus pneumoniae [16].

As for `COc1c(N2C[C@@H]3CCCN[C@@H]3C2)c(F)cc2c(=O)c(C(=O)O)cn(C3CC3)c12` [MOXIFLOXACIN], the MIC was determined as 4 mg/L (≈ 9.96 µM) against Streptococcus pneumoniae [1], 2 mg/L (≈ 4.98 µM) with Streptococcus pneumoniae [4], 4 mg/L (≈ 9.96 µM) in the assay on Streptococcus pneumoniae [17] and 0.25 mg/L (≈ 0.623 µM) against Streptococcus pneumoniae [18].

In the case of `CC[C@H]1OC(=O)[C@H](C)C(=O)[C@H](C)[C@@H](O[C@@H]2O[C@H](C)C[C@H](N(C)C)[C@H]2O)[C@](C)(OC)C[C@@H](C)C(=O)[C@H](C)[C@H]2N(CCCCn3cnc(-c4cccnc4)c3)C(=O)O[C@]12C` [TELITHROMYCIN], the minimum inhibitory concentration (MIC) amounted to 0.03 mg/L (≈ 0.0369 µM) with Streptococcus pneumoniae [1]; 0.008 mg/L (≈ 0.00985 µM) against Streptococcus pneumoniae [2]; 0.12 mg/L (≈ 0.148 µM) against Streptococcus pneumoniae [3]; 0.008 mg/L (≈ 0.00985 µM) in the assay on Streptococcus pneumoniae [4]; 0.12 mg/L (≈ 0.148 µM) against Streptococcus pneumoniae [5]; 0.004 mg/L (≈ 0.00493 µM) in the assay with Streptococcus pneumoniae [6]. Besides, the MIC in the assay with Streptococcus pneumoniae [7] worked out at 0.06 mg/L (≈ 0.0739 µM); against Streptococcus pneumoniae [8] it was 0.12 mg/L (≈ 0.148 µM); in the assay on Streptococcus pneumoniae [9], 0.008 mg/L (≈ 0.00985 µM); in the assay on Streptococcus pneumoniae [10], 0.008 mg/L (≈ 0.00985 µM); in the assay with Streptococcus pneumoniae [11] it was 0.03 mg/L (≈ 0.0369 µM); against Streptococcus pneumoniae [12] it was 0.016 mg/L (≈ 0.0197 µM).

For orientation: MIC means the lowest concentration that inhibits growth of the organism. The MIC50 is an inhibitory concentration at the 50% level, which refers to growth in some studies and to a panel of isolates in others. As a reminder, the MIC90 is the lowest concentration that inhibits either 90% of growth or 90% of the strains tested, depending on the study. A low value points to higher susceptibility.
